Data: ChEMBL document CHEMBL1134856, “SAR of 2,6-diamino-3,5-difluoropyridinyl substituted heterocycles as novel p38MAP kinase inhibitors” (Bioorg Med Chem Lett, 2002)
pIC50: −log10 of the molar value.

Legend:
[1] = molecular target: Mitogen-activated protein kinase 14 (Mus musculus, UniProt P47811); test: […] inhibition of murine Mitogen-activated protein kinase p38 alpha activity, GST-ATF-2 as substrate in the presence of 120 uM ATP
Procedure, shortened: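 Phosphorylated His-tagged p38α MAP kinase of murine origin was used at 10 ng/well. Immobilised GST-ATF-2 served as substrate, with 120 μM cold ATP.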

[2] = molecular target: T1, Prostaglandin G/H synthase 1 (Ovis aries, UniProt P05979); test: […] inhibition of ram seminal vesicle Prostaglandin G/H synthase 1 activity by determining PGE-2 by RIA
T1 sequence (P05979 whole entry): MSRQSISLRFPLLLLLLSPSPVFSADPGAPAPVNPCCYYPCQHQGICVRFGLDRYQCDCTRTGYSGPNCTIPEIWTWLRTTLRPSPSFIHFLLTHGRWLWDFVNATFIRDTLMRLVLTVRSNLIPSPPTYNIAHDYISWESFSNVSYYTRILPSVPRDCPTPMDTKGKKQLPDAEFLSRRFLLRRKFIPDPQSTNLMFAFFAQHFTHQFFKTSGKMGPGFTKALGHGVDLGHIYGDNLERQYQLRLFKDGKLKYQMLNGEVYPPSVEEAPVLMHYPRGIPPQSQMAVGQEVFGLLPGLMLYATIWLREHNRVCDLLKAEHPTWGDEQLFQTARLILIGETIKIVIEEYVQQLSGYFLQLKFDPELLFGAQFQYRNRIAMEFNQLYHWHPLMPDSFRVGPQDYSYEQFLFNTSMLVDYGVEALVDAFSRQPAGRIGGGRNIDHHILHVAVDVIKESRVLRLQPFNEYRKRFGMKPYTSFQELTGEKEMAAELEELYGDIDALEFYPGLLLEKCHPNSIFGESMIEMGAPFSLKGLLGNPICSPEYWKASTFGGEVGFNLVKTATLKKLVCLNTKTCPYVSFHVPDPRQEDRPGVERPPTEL

PBMC = test: Inhibition of LPS-stimulated TNF-alpha release from human peripheral blood mononuclear cells; type: functional, cell-based
Procedure, shortened: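 Human peripheral blood mononuclear cells from healthy volunteers were incubated with inhibitor and stimulated with LPS/IFN-γ for 3 h. TNF-α in the supernatants was determined by ELISA.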

Mus musculus = test: Inhibition of LPS induced TNF-alpha release in mice at 10 mg/kg peroral dose; type: functional; conditions: route oral
Procedure, shortened: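 Female OF1 mice, 8 weeks old, received compound by oral gavage in DMSO/corn oil. One hour after dosing, LPS (20 mg/kg) was given iv. Blood was collected 1 h later, and plasma TNF-α was measured by mouse-specific ELISA.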

Rattus norvegicus [3] = test: Tested for inhibition of swelling in adjuvant induced arthritis rat at 25 mg/kg per orally; Toxic; type: functional; conditions: po
Procedure, shortened: (§1)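 Adjuvant-induced arthritis: female Wistar rats were immunised with Mycobacterium tuberculosis on day 0. They were dosed orally at 2 × 25 mg/kg per day from day 14 to day 20. Joint swelling was measured on day 20.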

Rattus norvegicus [4] = test: Tested for inhibition of swelling in adjuvant induced arthritis rat at 25 mg/kg per orally; type: functional; conditions: route oral; procedure, shortened: as §1
[5] = Tested for the Cmax in rat at 10 mg/kg per orally; type: ADME, organism-based; design: dose 10 mg/kg, route oral; conditions: in vivo, po
[6] = Tested for the bioavailability in rat; type: ADME, organism-based; conditions: in vivo
[7] = Tested for the half life in rat; type: ADME, organism-based; conditions: in vivo
Homo sapiens = organism: Homo sapiens; test: Inhibition of LPS-stimulated TNF-alpha release from human whole blood; type: functional
Rattus norvegicus [8] = test: Tested for inhibition of swelling in adjuvant induced arthritis rat at 25 mg/kg perorally b.i.d.; type: functional; conditions: route oral; procedure, shortened: as §1
Rattus norvegicus [9] = organism: Rattus norvegicus; test: Tested for inhibition of paw swelling in collagen induced arthritis in rat, perorally b.i.d.; type: functional; conditions: oral
Procedure, shortened: (§2)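 Female WAGxBUF/F1 rats were immunised intradermally with bovine nasal septum type II collagen in Freund's incomplete adjuvant; swelling began about 10 days later. Oral dosing, once or twice daily, started on day 13 and continued for 10 days. Read-out was paw swelling, with ED50 values reported.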

Rattus norvegicus [10] = organism: Rattus norvegicus; test: Tested for inhibition of paw swelling in collagen induced arthritis in rat, perorally q.d.; type: functional; conditions: po; procedure, shortened: as §2
Rattus norvegicus [11] = test: Dose-dependent protective activity at 10 mg/kg (po, b.i.d.) in loss of proteoglycans in hind paws of CIA-rats; type: functional
Rattus norvegicus [12] = test: Dose-dependent protective activity at 10 mg/kg (po, b.i.d.) on bone apposition in hind paws of CIA-rats; type: functional
Rattus norvegicus [13] = test: Dose-dependent protective activity at 10 mg/kg (po, b.i.d.) on cartilage damage in hind paws of CIA-rats; type: functional
Rattus norvegicus [14] = test: Dose-dependent protective activity at 10 mg/kg (po, b.i.d.) on infiltration of cells in hind paws of CIA-rats; type: functional
Rattus norvegicus [15] = test: Dose-dependent protective activity at 3 mg/kg (po, b.i.d.) in loss of proteoglycans in hind paws of CIA-rats; type: functional
Rattus norvegicus [16] = test: Dose-dependent protective activity at 3 mg/kg (po, b.i.d.) on bone apposition in hind paws of CIA-rats; type: functional
Rattus norvegicus [17] = test: Dose-dependent protective activity at 3 mg/kg (po, b.i.d.) on cartilage damage in hind paws of CIA-rats; type: functional
Rattus norvegicus [18] = test: Dose-dependent protective activity at 3 mg/kg (po, b.i.d.) on infiltration of cells in hind paws of CIA-rats; type: functional
Rattus norvegicus [19] = test: Dose-dependent protective activity at 30 mg/kg (po, b.i.d.) in loss of proteoglycans in hind paws of CIA-rats; type: functional
Rattus norvegicus [20] = test: Dose-dependent protective activity at 30 mg/kg (po, b.i.d.) on bone apposition in hind paws of CIA-rats; type: functional
Rattus norvegicus [21] = test: Dose-dependent protective activity at 30 mg/kg (po, b.i.d.) on cartilage damage in hind paws of CIA-rats; type: functional
Rattus norvegicus [22] = test: Dose-dependent protective activity at 30 mg/kg (po, b.i.d.) on infiltration of cells in hind paws of CIA-rats; type: functional
Rattus norvegicus [23] = organism: Rattus norvegicus; test: Inhibition of LPS induced TNF-alpha release in rats; type: functional

Sequence of Mitogen-activated protein kinase 14 (P47811 whole entry): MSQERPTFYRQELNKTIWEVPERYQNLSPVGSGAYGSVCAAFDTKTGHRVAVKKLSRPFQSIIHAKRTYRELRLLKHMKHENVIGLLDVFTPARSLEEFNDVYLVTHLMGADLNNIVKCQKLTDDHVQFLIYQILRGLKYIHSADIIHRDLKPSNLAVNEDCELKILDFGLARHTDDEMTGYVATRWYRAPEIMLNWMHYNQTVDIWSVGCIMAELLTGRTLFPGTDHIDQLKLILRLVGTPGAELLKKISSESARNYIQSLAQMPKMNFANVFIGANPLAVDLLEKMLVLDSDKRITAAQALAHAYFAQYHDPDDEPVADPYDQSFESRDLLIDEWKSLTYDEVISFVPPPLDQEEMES

pIC50 [1] | pIC50 [2] | SMILES | pIC50 (PBMC) | inhibition in vivo at 10 mg/kg (Mus musculus) | other results
5.89 | – | Fc1ccc(-c2[nH]nnc2-c2ccncc2)cc1 | – | – | –
6.33 | 4.00 | Nc1nc(N)c(F)c(-c2nc(-c3cccc(C(F)(F)F)c3)c(-c3ccncc3)[nH]2)c1F | 7.27 | 21% | –
5.00 | 5.00 | Fc1ccc(-c2nn(-c3c(F)c(F)nc(F)c3F)nc2-c2ccncc2)cc1 | – | – | –
8.40 | 4.00 | Nc1nc(F)c(F)c(-c2nc(-c3ccncc3)c(-c3ccc(F)cc3)[nH]2)c1F | 7.36 | 64% | inhibition in vivo at 25 mg/kg (Rattus norvegicus [3]): 71%
4.00 | – | Fc1ccc(-c2nc(-c3c(F)c(F)nc(F)c3F)oc2-c2ccncc2)cc1 | – | – | –
7.80 | < 4.00 | Nc1nc(N)c(F)c(-c2nc(-c3ccc(F)cc3)c(-c3ccncc3)[nH]2)c1F | 7.36 | 83% | Cmax [5]: 3.12 µM; bioavailability [6]: 49%; half-life [7]: 1 h; pIC50 (Homo sapiens): 6.60; ED50 (Rattus norvegicus [8]): 10 mg/kg; ED50 (Rattus norvegicus [9]): 5 mg/kg; ED50 (Rattus norvegicus [10]): 43 mg/kg; Protective activity (Rattus norvegicus [11]): -38%; Protective activity (Rattus norvegicus [12]): -44%; Protective activity (Rattus norvegicus [13]): -44%; Protective activity (Rattus norvegicus [14]): -37%; Protective activity (Rattus norvegicus [15]): -17%; Protective activity (Rattus norvegicus [16]): -4%; Protective activity (Rattus norvegicus [17]): -15%; Protective activity (Rattus norvegicus [18]): -11%; Protective activity (Rattus norvegicus [19]): -42%; Protective activity (Rattus norvegicus [20]): -64%; Protective activity (Rattus norvegicus [21]): -58%; Protective activity (Rattus norvegicus [22]): -45%; ED50 (Rattus norvegicus [23]): 4 mg/kg
6.17 | 4.00 | Nc1nc(N)c(F)c(-c2nc(-c3ccncc3)c(-c3ccco3)[nH]2)c1F | 6.53 | 28% | –

The remaining lines, values behind:

SMILES | pIC50 [1] | pIC50 [2] | pIC50 (PBMC) | inhibition in vivo at 10 mg/kg (Mus musculus) | other results
Nc1nc(N)c(F)c(-n2nc(-c3ccncc3)c(-c3ccc(F)cc3)n2)c1F | 6.68 | 4.35 | – | – | –
Nc1nc(F)c(F)c(-c2nc(-c3ccc(F)cc3)c(-c3ccncc3)o2)c1F | 5.68 | 4.00 | 5.71 | – | –
Fc1ccc(-c2ncsc2-c2ccncc2)cc1 | 6.10 | – | – | – | –
Nc1nc(N)c(F)c(-c2cc(-c3ccncc3)c(-c3ccc(F)cc3)[nH]2)c1F | 8.40 | 5.20 | 7.74 | – | –
Nc1nc(N)c(F)c(-c2nc(-c3ccc(F)cc3)c(-c3ccncc3)o2)c1F | 6.40 | 4.00 | 6.43 | 81% | inhibition in vivo at 25 mg/kg (Rattus norvegicus [4]): 19%
Fc1ccc(-c2nc[nH]c2-c2ccncc2)cc1 | 6.00 | – | – | – | –
Fc1ccc(-c2[nH]c(-c3c(F)c(F)nc(F)c3F)nc2-c2ccncc2)cc1 | 7.05 | < 4.00 | 7.13 | 3% | –
Nc1nc(N)c(F)c(-c2nc(-c3ccc(F)cc3)c(-c3ccncc3)s2)c1F | 6.85 | 4.00 | 7.51 | – | –
Nc1nc(N)c(F)c(-c2nc(-c3ccncc3)c(-c3cc4ccccc4o3)[nH]2)c1F | 8.30 | 4.00 | 7.57 | 1.8% | –
Fc1ccc(-c2[nH]ccc2-c2ccncc2)cc1 | 6.10 | – | – | – | –
